Measurements reported in ChEMBL document CHEMBL1165950, “Design and synthesis of new potent anticancer pyrazoles with high FLT3 kinase inhibitory selectivity” (Bioorg Med Chem, 2010).

What was measured:
Format in all cases: functional
UACC-62 = assay: Cytotoxicity against human UACC62 cells assessed as cell growth at 0.001 uM after 48 hrs by sulforhodamine B assay; details: UACC-62, 48 h, read-out: Activity
HOP-62 [1] = assay: Cytotoxicity against human HOP62 cells assessed as cell growth at 0.001 uM after 48 hrs by sulforhodamine B assay; details: HOP-62, 48 h, read-out: Activity
HL-60(TB) = assay: Growth inhibition of human HL-60(TB) cells after 48 hrs by sulforhodamine B assay; details: HL-60, 48 h
Summary of the method: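 NCI 60-cell SRB screen. Cells in RPMI 1640 with 5% FBS and 2 mM L-glutamine are preincubated 24 h, then exposed to five concentrations (10-fold or 1/2-log dilutions from DMSO stock) for 48 h at 37 °C. Suspension cells are fixed with 80% TCA (final 16%), and A515 is read. IC50 is taken as the concentration where [(Ti−Tz)/(C−Tz)]×100 = 50, i.e. 50% reduction in net protein increase.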

M14 [2] = assay: Cytotoxicity against human M14 cells assessed as cell growth at 0.001 uM after 48 hrs by sulforhodamine B assay; details: M14, 48 h, read-out: Activity
Malme-3M = assay: Cytotoxicity against human MALME-3M cells assessed as cell growth at 0.01 uM after 48 hrs by sulforhodamine B assay; details: read-out: Activity
OVCAR-8 = assay: Cytotoxicity against human OVCAR8 cells assessed as cell growth at 1 uM after 48 hrs by sulforhodamine B assay; details: OVCAR-8, 48 h, read-out: Activity
OVCAR-5 [3] = assay: Cytotoxicity against human OVCAR5 cells assessed as cell growth at 100 nM after 48 hrs by sulforhodamine B assay; details: OVCAR-5, 48 h, read-out: Activity
NCI/ADR-RES = assay: Growth inhibition of human NCI/ADR-RES cells after 48 hrs by sulforhodamine B assay
Summary of the method: (§1)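 NCI 60-cell screen, five-dose mode. Cells grown in RPMI 1640 with 5% FBS and 2 mM L-glutamine and plated at 5000-40,000 cells/well according to doubling time. After 24 h preincubation, a Tz plate was TCA-fixed. Five concentrations (10-fold or 1/2 log dilutions) were applied for 48 h at 37 °C. SRB staining read at 515 nm. IC50 taken from [(Ti-Tz)/(C-Tz)]×100 = 50.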

OVCAR-3 = assay: Cytotoxicity against human OVCAR-3 cells assessed as cell growth at 0.01 uM after 48 hrs by sulforhodamine B assay; details: OVCAR-3, 48 h, read-out: Activity
SK-MEL-2 = assay: Cytotoxicity against human SK-MEL-2 cells assessed as cell growth at 0.001 uM after 48 hrs by sulforhodamine B assay; details: SK-MEL-2, 48 h, read-out: Activity
K562 = assay: Cytotoxicity against human K562 cells assessed as cell growth at 10 uM after 48 hrs by sulforhodamine B assay; details: K562, 48 h, read-out: Activity
TK-10 = assay: Cytotoxicity against human TK10 cells assessed as cell growth at 0.01 uM after 48 hrs by sulforhodamine B assay; details: TK-10, 48 h, read-out: Activity
KM12 = assay: Cytotoxicity against human KM12 cells assessed as cell growth at 100 nM after 48 hrs by sulforhodamine B assay; details: KM12, 48 h, read-out: Activity
COLO 205 = assay: Cytotoxicity against human COLO205 cells assessed as cell growth at 0.01 uM after 48 hrs by sulforhodamine B assay; details: COLO 205, 48 h, read-out: Activity
Summary of the method: (§2)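 NCI-60 five-dose screen. Cells were grown in RPMI 1640 with 5% FBS and 2 mM L-glutamine, plated at 5000–40,000 cells/well and preincubated for 24 h. Time-zero plates were TCA-fixed. DMSO-solubilized drug was added at five concentrations (10-fold or ½-log serial dilutions) for 48 h at 37 °C, 5% CO2. Cells were TCA-fixed, stained with 0.4% SRB and read at 515 nm. Percent growth used time-zero, control and test absorbances.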

786-0 = assay: Cytotoxicity against human 786-0 cells assessed as cell growth at 0.01 uM after 48 hrs by sulforhodamine B assay; details: 786-0, 48 h, read-out: Activity; summary of the method: as §2
HCT-15 = assay: Cytotoxicity against human HCT15 cells assessed as cell growth at 0.001 uM after 48 hrs by sulforhodamine B assay; details: HCT-15, 48 h, read-out: Activity
HOP-62 [4] = assay: Cytotoxicity against human HOP62 cells assessed as cell growth at 10 uM; details: read-out: Activity
Summary of the method: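 Single-dose NCI-60 screen at 10 µM. Cells were grown in RPMI 1640 with 5% FBS and 2 mM L-glutamine, then treated for 48 h at 37 °C. Protein was measured by SRB staining with absorbance at 515 nm. Percentage growth was recorded, and inhibition percentage was calculated as 100 minus growth percentage.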

MDA-MB-435 = assay: Cytotoxicity against human MDA-MB-435 cells assessed as cell growth at 10 uM; details: read-out: Activity
Summary of the method: (§3)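 NCI-60 screen: cells grown in RPMI 1640 with 5% FBS and 2 mM L-glutamine, plated at 5000–40,000 cells/well according to doubling time, and preincubated 24 h at 37 °C, 5% CO2. The single 10 µM dose (DMSO stock) was added, then incubated 48 h. Cells were TCA-fixed and stained with 0.4% SRB, read at 515 nm, and growth % calculated against time-zero and control plates.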

T47D [5] = assay: Growth inhibition of human T47D cells after 48 hrs by sulforhodamine B assay; summary of the method: as §1
LOX IMVI = assay: Cytotoxicity against human LOXIMVI cells assessed as cell growth at 1 uM after 48 hrs by sulforhodamine B assay; details: read-out: Activity
SF-539 = assay: Cytotoxicity against human SF539 cells assessed as cell growth at 0.001 uM after 48 hrs by sulforhodamine B assay; details: SF-539, 48 h, read-out: Activity
OVCAR-5 [6] = assay: Cytotoxicity against human OVCAR5 cells assessed as cell growth at 1 uM after 48 hrs by sulforhodamine B assay; details: OVCAR-5, 48 h, read-out: Activity
M14 [7] = assay: Cytotoxicity against human M14 cells assessed as cell growth at 10 uM after 48 hrs by sulforhodamine B assay; details: M14, 48 h, read-out: Activity
SN12C = assay: Cytotoxicity against human SN12C cells assessed as cell growth at 0.01 uM after 48 hrs by sulforhodamine B assay; details: read-out: Activity
A498 = assay: Cytotoxicity against human A498 cells assessed as cell growth at 10 uM after 48 hrs by sulforhodamine B assay; details: A498, 48 h, read-out: Activity; summary of the method: as §2
T47D [8] = assay: Cytotoxicity against human T47D cells assessed as cell growth at 10 uM; details: read-out: Activity; summary of the method: as §3
NCI-H522 = assay: Growth inhibition of human NCI-H522 cells after 48 hrs by sulforhodamine B assay; details: NCI-H522, 48 h; summary of the method: as §1
HOP-62 [9] = assay: Cytotoxicity against human HOP62 cells assessed as cell growth at 10 uM after 48 hrs by sulforhodamine B assay; details: HOP-62, 48 h, read-out: Activity
[10] = read-out: LC50 (the source's name)

SMILES: COc1cc(C)cc(-c2c(-c3ccnc(-c4ccc(N(C)C)cc4)c3)cnn2CC#N)c1
- growth at 0.001 µM (UACC-62): 96%
- growth at 0.001 µM (HOP-62 [1]): 99%
- GI50 (HL-60(TB)): 105 nM
- LC50 (HL-60(TB)): > 100000 nM
- TGI (HL-60(TB)): 465 nM
- growth at 0.001 µM (M14 [2]): 95%
- growth at 0.01 µM (Malme-3M): 34%
- growth at 1 µM (OVCAR-8): 12%
- growth at 0.1 µM (OVCAR-5 [3]): 53%
- GI50 (NCI/ADR-RES): 47.9 nM
- TGI (NCI/ADR-RES): > 100000 nM
- CC50 (NCI/ADR-RES; [10]): > 100000 nM
- growth at 0.01 µM (OVCAR-3): 63%
- growth at 0.001 µM (SK-MEL-2): 97%
- growth at 10 µM (K562): -5%
- growth at 0.01 µM (TK-10): 75%
- growth at 0.1 µM (KM12): -36%
- growth at 0.01 µM (COLO 205): 72%
- growth at 0.01 µM (786-0): 55%
- growth at 0.001 µM (HCT-15): 100%
- growth at 10 µM (HOP-62 [4]): 14.9%
- growth at 10 µM (MDA-MB-435): -14.7%
- GI50 (T47D [5]): 56 nM
- LC50 (T47D [5]): > 100000 nM
- TGI (T47D [5]): > 100000 nM
- growth at 1 µM (LOX IMVI): 12%
- growth at 0.001 µM (SF-539): 104%
- growth at 1 µM (OVCAR-5 [6]): 81%
- growth at 10 µM (M14 [7]): -7%
- growth at 0.01 µM (SN12C): 75%
- growth at 10 µM (A498): 7%
- growth at 10 µM (T47D [8]): 46.5%
- GI50 (NCI-H522): 27 nM
- TGI (NCI-H522): 84.6 nM
- CC50 (NCI-H522; [10]): 3220 nM
- growth at 10 µM (HOP-62 [9]): 32%
